Bioassay records: PubChem BioAssay, Johns Hopkins Ion Channel Center
Compounds with a hit are over-represented: about 3.7% of the library has one in this group of screens.
Kir21 inh: Kir2.1 (mouse) channel inhibition; HEK293-Kir2.1, FluxOR thallium flux fluorescence; hits give low values; B-score at 10 µM; P35561; AID 1672; hit rate 0.85% among 310,000;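 active means fluorescence ratio B-score at or below minus 3 SD of library scores, with starting-brightness B-score within 2 SD, cut at about -4.2 in these data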;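 further: channel flux triggered by added potassium and thallium sulfate stimulus; B-score of peak minus minimum fluorescence over baseline after thallium stimulus; more negative B-score means stronger Kir2.1 block with less thallium influx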
KCNK9 block: human KCNK9 channel inhibition. HEK293 KCNK9, FluxOR thallium flux fluorescence; hits give low values. B-score at 10 µM. hit rate 1.2% among 310,000. AID 488922;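 active means ratio B-score over 3 SD below the library mean, with starting fluorescence within 5 SD of its mean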;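 further: negative B-score means less thallium flux so channel inhibition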
Target sequence (Q9NPC2 whole entry, looked up): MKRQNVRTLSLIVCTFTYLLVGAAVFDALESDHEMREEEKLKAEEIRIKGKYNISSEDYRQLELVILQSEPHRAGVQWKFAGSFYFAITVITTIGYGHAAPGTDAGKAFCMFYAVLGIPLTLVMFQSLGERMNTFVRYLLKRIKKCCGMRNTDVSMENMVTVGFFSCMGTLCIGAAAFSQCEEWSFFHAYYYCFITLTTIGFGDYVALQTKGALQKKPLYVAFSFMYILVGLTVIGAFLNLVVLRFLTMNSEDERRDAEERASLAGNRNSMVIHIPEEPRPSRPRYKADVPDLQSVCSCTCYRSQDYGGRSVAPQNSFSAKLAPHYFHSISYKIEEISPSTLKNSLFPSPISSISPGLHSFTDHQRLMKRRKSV
KCNK3 inh: human KCNK3 channel inhibition, primary screen; O14649; CHO-KCNK3 thallium flux, FluxOR fluorescence; hits give low values; B-score at 10 µM; hit rate 0.84% among 340,000; AID 602410;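 active means B-score under library mean minus 4 SD, starting fluorescence ratio at most library mean plus 5 SD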;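 further: more negative B-score means stronger inhibition of thallium flux through KCNK3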
hERG protect: shields human hERG channel from block by proarrhythmic agents; hit rate 0.51% among 310,000; activation (rescue from dofetilide block), less the hit threshold, % at 10 µM; AID 1511; Q12809; CHO-hERG, FluxOR thallium flux, dofetilide IC70 present;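 active means activation above the mean of controls blocked by dofetilide plus 5 SD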;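 further: thallium influx through hERG after potassium depolarization seen as dye fluorescence rise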
KCNQ1 pot: potentiators or activators of human KCNQ1 potassium channel | hit rate 0.35% among 310,000 | B-score at 10 µM | CHO-K1 KCNQ1, thallium flux FluxOR fluorescence; hits give high values | P51787;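 active means fluorescence ratio B-score, a plate-corrected score, at least three library SD, with initial intensity B-score within 5 SD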
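Schedule – 37 °C overnight plating, 90-min dark dye load, 20-min compound pretreatment · System – stable KCNQ1 CHO-K1 line · Probe or stimulus – thallium- and potassium-containing depolarizing buffer · Measured by – kinetic FluxOR fluorescence, 10 s baseline plus 110 s post-stimulus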
KCNQ1 block: blocks the human KCNQ1 potassium channel | B-score at 10 µM | hit rate 1.3% among 310,000 | CHO-K1 KCNQ1, FluxOR thallium flux fluorescence; hits give high values;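 active means compounds whose thallium flux B-score, printed positive for inhibition, exceeds three library SD while starting fluorescence stays within three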;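 further: channel opened by potassium depolarization with thallium stimulus after 20 min compound exposure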
KCNK9 inh conf: confirmation of human KCNK9 potassium channel inhibitors; shares compounds with KCNK9 block; HEK293 KCNK9 cells, FluxOR thallium flux fluorescence; inhibition, % at 10 µM; hit rate 43% among 4,900;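 active means thallium signal inhibited by more than 5 SD of the compound-free buffer control wells, on both duplicate plates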;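 further: 0% = assay buffer control wells without compound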
Kir2-1 spec: selectivity of KCNK9 modulators against mouse Kir2.1. shares compounds with KCNK9 block. Kir2.1 cells, FluxOR thallium flux fluorescence. inhibition, % at 10 µM. hit rate 4% among 4,900;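 active means thallium signal drop more than 5 SD beyond the mean of the no-compound control wells, seen in both duplicate plates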;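 further: signal is fluorescence rise after thallium addition divided by baseline fluorescence; plate controls were assay buffer only for no effect and full block by chlorpromazine control for full effect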
KCNK9 uninduced: non-induced cell nonspecific activity of KCNK9 modulators; hit rate 40% among 4,900; non-induced KCNK9-HEK293, FluxOR thallium flux; inhibition, % at 10 µM; AID 492997; shares compounds with KCNK9 block;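 active means thallium signal drop beyond 5 SD of the untreated control mean, on both duplicate plates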;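 further: plate controls were buffer only IC0 wells for no effect and SID17386958 at its maximal inhibitory level for full effect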
Numbers without * were called inactive; i = inactive; x = no result given.

SMILES	Kir21 inh	KCNK9 block	KCNK3 inh	hERG protect	KCNQ1 pot	KCNQ1 block	KCNK9 inh conf	Kir2-1 spec	KCNK9 uninduced
O=C(NC1CCCCC1)[C@H](CSCc1ccccc1)N1Cc2ccccc2C1=O	2.66	i	i	-8.4	i	i	i	i	i
O=C(c1nc2ccc(Cl)cn2c1CN1CCCC(CO)C1)N1CCc2ccccc2C1 (configuration not stated)	-1.39	i	i	-11.7	i	i	x	x	x
C=CCC(C(=O)Oc1c(C(C)(C)C)cc(C)cc1C(C)(C)C)c1ccccc1 (configuration not stated)	x	x	i	x	x	x	x	x	x
COC(=O)c1cccc(Nc2nc(-c3cccnc3)nc3ccccc23)c1	0.23	i	i	-6.3	i	i	x	x	x
N#Cc1ccccc1OCC(=O)OCC(=O)NC1CCCC1	x	x	i	x	x	x	x	x	x
COc1ccc(NC(=O)c2ccco2)cc1S(=O)(=O)N1CCCCC1	0.01	i	i	-5.6	i	i	i	i	i
Cc1cc(N/N=C/c2ccc(Cl)cc2Cl)nc(NCc2ccccc2)n1	3.04	i	i	-12.2	i	i	i	i	i
CCn1c(=S)sc2c(=O)n(CC(=O)Nc3ccccc3C(F)(F)F)c(C)nc21	-0.05	i	i	-5.4	i	i	x	x	x
COc1cc(C(=O)OCC(=O)N2CCC(Cc3ccccc3)CC2)cc(OC)c1OC	0.42	i	i	-6.5	i	i	i	i	i
COc1ccc(Cl)cc1Nc1nc(-c2sc(NC(=O)c3ccco3)nc2C)cs1	-0.61	-10.8*	i	-36.2	i	i	i	i	i
CN(Cc1ccccc1)C(=O)CSc1nc2c(c(C(F)(F)F)n1)CCc1ccccc1-2	0.56	i	i	-7.1	i	i	i	i	i
Cc1cccc(C(=O)NC(=S)NC(C)c2ccccc2)c1 (configuration not stated)	-1.36	i	i	-9.2	i	i	i	i	i
Cc1c(C(=O)c2ccccc2)oc2ccc3ccccc3c12	-1.23	-11.4*	i	-3.9	i	i	56.5%*	i	39.5%*
Clc1cccc(C2CCN(Cc3nc(CC4CC4)no3)C2)c1 (configuration not stated)	-2.18	i	i	-8.6	i	i	i	i	i
COC(=O)c1cc2c(ccn2-c2ccc(F)cc2)n1Cc1ccc(C#N)cc1	0.31	-9.54*	i	-5.3	i	i	37.5%*	i	31.5%*
CC1(c2ccccc2)NC(=O)N(CC(=O)NCC2CCCO2)C1=O (configuration not stated)	x	x	i	x	x	x	x	x	x
CC1CCc2c(sc(NS(=O)(=O)c3ccccc3)c2C(=O)OC(C)C)C1 (configuration not stated)	2.53	i	i	4.4	26*	i	i	i	i
Cc1ccc(N(CCCCN2C(=O)c3ccccc3C2=O)C(=O)c2cccs2)cc1	0.3	i	i	-11.4	i	i	i	i	i
CCOc1ccc(NS(=O)(=O)c2cc3c4c(c2)C(C)C(=O)N4CCC3)cc1 (configuration not stated)	-0.3	i	i	-6.5	i	i	x	x	x
Cc1cccc(OCc2ccccc2)n1	x	x	i	x	x	x	x	x	x
CC(C)Oc1cccc(C(=O)C2CCCN(C(=O)c3ccc4c(c3)OCO4)C2)c1 (configuration not stated)	-3.29	i	i	-7.5	i	i	i	i	i
COC(=O)c1ccccc1NC(=O)CN1CCN(c2ccccn2)CC1	-0.76	i	i	-2.6	i	i	x	x	x
Cc1ccccc1OCC(=O)NC(=S)Nc1ccc2c3c(cccc13)CC2	-1.86	i	i	-5.7	i	i	x	x	x
